# Assay results reported in ChEMBL document CHEMBL3352559, “Synthesis and pharmacological investigation of aralkyl diamine derivatives as potential triple reuptake inhibitors” (Eur J Med Chem, 2014).
# Key:
# [1] = target: T1, Sodium-dependent serotonin transporter (Homo sapiens, UniProt P31645); assay: Inhibition of [3H]-serotonin uptake in human SERT expressed in HEK293 cells at 10 uM by scintillation counting; assay type: cell-based
# Target sequence in this assay (P31645 whole entry, looked up): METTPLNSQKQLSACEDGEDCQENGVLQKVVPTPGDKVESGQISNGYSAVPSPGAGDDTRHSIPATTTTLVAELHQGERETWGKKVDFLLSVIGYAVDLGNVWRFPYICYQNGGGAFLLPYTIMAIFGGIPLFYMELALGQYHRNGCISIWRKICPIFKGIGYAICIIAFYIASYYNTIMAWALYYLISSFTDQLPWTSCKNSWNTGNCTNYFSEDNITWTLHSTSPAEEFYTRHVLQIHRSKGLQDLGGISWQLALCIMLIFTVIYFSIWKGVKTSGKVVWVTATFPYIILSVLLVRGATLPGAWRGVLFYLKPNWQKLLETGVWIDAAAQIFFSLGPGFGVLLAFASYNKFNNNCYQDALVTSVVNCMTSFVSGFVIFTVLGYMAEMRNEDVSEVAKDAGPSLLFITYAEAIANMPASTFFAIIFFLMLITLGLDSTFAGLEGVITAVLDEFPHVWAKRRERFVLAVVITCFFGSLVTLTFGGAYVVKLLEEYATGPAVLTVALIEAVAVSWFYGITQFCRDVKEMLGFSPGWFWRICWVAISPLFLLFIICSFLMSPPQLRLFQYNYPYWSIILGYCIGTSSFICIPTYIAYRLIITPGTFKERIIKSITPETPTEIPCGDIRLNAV
# [2] = target: T2, Sodium-dependent noradrenaline transporter (Homo sapiens, UniProt P23975); assay: Inhibition of [3H]-NE uptake in human norepinephrine transporter expressed in HEK293 cells at 10 uM by scintillation counting; assay type: cell-based
# [3] = target: T3, Sodium-dependent dopamine transporter (Homo sapiens, UniProt Q01959); assay: Inhibition of [3H]-DA uptake in human dopamine transporter expressed in CHO cells at 10 uM by scintillation counting
# [4] = test system: Rattus norvegicus; assay: Toxicity in rat assessed as effect on locomotion at 30 mg/kg, po after 60 mins by spontaneous locomotor test; assay type: organism-based; design: dose 30 mg/kg, route oral; conditions: in vivo, 1 h
# Procedure, shortened: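 Rats were dosed PO. 60 min later each was placed alone in an unfamiliar 40 cm × 40 cm × 50 cm plastic cage under dim light and sound attenuation. Spontaneous activity was monitored automatically at 5 min intervals for up to 30 min. Results are mean ± SEM versus vehicle.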
# [5] = test system: Rattus norvegicus; assay: Antidepressant activity in rat assessed as reduction in immobility time at 30 mg/kg, po by forced swimming test relative to control; assay type: functional
# Procedure, shortened: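 Male rats were dosed PO with vehicle or compound. After 1 h each rat was placed in a clear glass cylinder (40 cm tall × 18 cm diameter) holding water at 25 ± 1 °C, 15 cm deep. Immobility time was recorded over a 6 min trial and compared with vehicle. Significant main effects were followed by Fisher's post hoc test.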
# [6] = target: T2, Sodium-dependent noradrenaline transporter; assay: Inhibition of [3H]-NE uptake in human norepinephrine transporter expressed in HEK293 cells by scintillation counting; assay type: cell-based
# [7] = target: T1, Sodium-dependent serotonin transporter; assay: Inhibition of [3H]-serotonin uptake in human SERT expressed in HEK293 cells by scintillation counting; assay type: cell-based
# Target sequence in this assay (P31645 whole entry): as the sequence (P31645 whole entry, looked up) above
# [8] = target: T3, Sodium-dependent dopamine transporter; assay: Inhibition of [3H]-DA uptake in human dopamine transporter expressed in HEK293 cells by scintillation counting; assay type: cell-based
# [9] = test system: Rattus norvegicus; assay: Antidepressant activity in rat assessed as reduction in immobility time at 20 mg/kg, po by forced swimming test relative to control; assay type: functional
# Procedure, shortened: (§1)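 Male rats dosed orally at 5, 10 or 20 mg/kg alongside vehicle and venlafaxine 30 mg/kg PO groups. 1 h post-dose, each rat placed in a glass cylinder (40 cm × 18 cm) holding 15 cm of 25 ± 1 °C water. Immobility time recorded over a 6 min trial; significant main effects followed by post hoc Fisher's test.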
# [10] = test system: Rattus norvegicus; assay: Antidepressant activity in rat assessed as reduction in immobility time at 5 mg/kg, po by forced swimming test relative to control; assay type: functional; procedure, shortened: as §1
# [11] = test system: Rattus norvegicus; assay: Toxicity in rat assessed as effect on locomotion at 20 mg/kg, po after 60 mins by spontaneous locomotor test; assay type: organism-based; design: dose 20 mg/kg, route oral; conditions: in vivo, 1 h
# Procedure, shortened: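 Rats dosed orally at 20 mg/kg, with vehicle and venlafaxine 30 mg/kg PO as controls; 60 min later placed singly in novel 40×40×50 cm cages under dim light with sound attenuation; activity recorded automatically in 5 min bins over 30 min; mean ± SEM.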
# [12] = test system: Rattus norvegicus; assay: Antidepressant activity in rat assessed as reduction in immobility time at 10 mg/kg, po by forced swimming test relative to control; assay type: functional; procedure, shortened: as §1
# [13] = test system: Rattus norvegicus; assay: Antidepressant activity in po dosed rat assessed as reduction in immobility time by forced swimming test; assay type: functional, organism-based; procedure, shortened: as §1
# T3 sequence (Q01959 whole entry): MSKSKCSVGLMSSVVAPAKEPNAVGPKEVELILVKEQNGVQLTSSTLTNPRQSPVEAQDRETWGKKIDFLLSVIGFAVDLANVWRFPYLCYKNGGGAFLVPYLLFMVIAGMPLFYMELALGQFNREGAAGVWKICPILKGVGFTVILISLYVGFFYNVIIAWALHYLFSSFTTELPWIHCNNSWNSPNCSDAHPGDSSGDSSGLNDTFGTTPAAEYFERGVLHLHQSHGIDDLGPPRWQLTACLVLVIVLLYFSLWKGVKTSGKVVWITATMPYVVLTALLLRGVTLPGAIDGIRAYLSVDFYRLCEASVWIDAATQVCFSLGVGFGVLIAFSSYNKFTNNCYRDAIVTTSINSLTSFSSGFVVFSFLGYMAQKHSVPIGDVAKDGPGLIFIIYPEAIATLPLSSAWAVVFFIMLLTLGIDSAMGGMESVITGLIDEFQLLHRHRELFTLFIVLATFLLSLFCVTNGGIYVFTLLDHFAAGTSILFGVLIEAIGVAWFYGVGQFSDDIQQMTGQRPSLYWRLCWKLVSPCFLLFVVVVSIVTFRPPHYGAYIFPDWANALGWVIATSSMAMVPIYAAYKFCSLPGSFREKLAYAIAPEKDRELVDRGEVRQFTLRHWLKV
# T2 sequence (P23975 whole entry): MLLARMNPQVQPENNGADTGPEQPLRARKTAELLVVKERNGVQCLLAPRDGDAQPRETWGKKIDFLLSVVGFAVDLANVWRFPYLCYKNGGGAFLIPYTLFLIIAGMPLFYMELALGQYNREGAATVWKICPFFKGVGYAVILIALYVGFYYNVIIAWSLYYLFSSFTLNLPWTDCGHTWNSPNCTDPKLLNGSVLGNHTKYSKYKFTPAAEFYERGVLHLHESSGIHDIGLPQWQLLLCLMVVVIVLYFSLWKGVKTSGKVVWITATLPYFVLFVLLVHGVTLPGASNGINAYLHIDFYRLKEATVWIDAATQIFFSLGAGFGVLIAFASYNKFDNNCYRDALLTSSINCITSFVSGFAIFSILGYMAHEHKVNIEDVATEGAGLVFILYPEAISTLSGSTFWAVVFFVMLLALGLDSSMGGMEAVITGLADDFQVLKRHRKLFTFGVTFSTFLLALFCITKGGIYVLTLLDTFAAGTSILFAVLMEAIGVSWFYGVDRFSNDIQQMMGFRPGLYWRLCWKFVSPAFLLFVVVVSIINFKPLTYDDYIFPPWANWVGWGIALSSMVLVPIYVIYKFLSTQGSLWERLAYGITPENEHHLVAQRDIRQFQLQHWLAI
Compound,inhibition [1] [%],inhibition [2] [%],inhibition [3] [%],IC50 [6] [nM],IC50 [7] [nM],other results
Clc1ccc(C(CCN2CCOCC2)N2CCOCC2)cc1Cl (centres undefined),73.8,4.9,54.4,–,–,–
COc1ccc(C(CN(C)C)C2(O)CCCCC2)cc1 (centres undefined) [VENLAFAXINE],–,–,–,–,–,Activity [4]: Toxic; inhibition in vivo at 30 mg/kg [5]: 14%
CNCCC(c1ccc(F)cc1F)N1CCOCC1 (centres undefined),86.1,–,42,328,–,–
C1=C(Cc2ccccc2)CCN(CCC(c2csc3ccccc23)N2CCCC2)C1 (centres undefined),–,–,–,157,621,IC50 [8]: 325 nM
CN(CCC(c1cc2ccccc2s1)N1CCOCC1)Cc1ccccc1 (centres undefined),30.3,37.8,41.9,–,–,–
CN(C)CCC(c1ccc(C(F)(F)F)cc1)N1CCOCC1 (centres undefined),46.2,83.2,8.5,–,–,–
CN(C)CCC(c1cc2ccccc2s1)N1CCCC1 (centres undefined),–,–,–,495,401,IC50 [8]: 863 nM
COc1ccc2cc(C(CCN(C)C)N3CCCC3)ccc2c1Cl (centres undefined),–,–,–,374,338,IC50 [8]: 8190 nM
COc1ccc2cc(C(CCN3CC=C(Cc4ccccc4)CC3)N3CCCC3)ccc2c1Cl (centres undefined),79.9,73.5,79.5,–,–,–
CCOC(=O)C1CCCN(C(CCN2CCOCC2)c2ccc(Cl)c(Cl)c2)C1 (centres undefined),34.9,19,36.6,–,–,–
CN(C)CCC(c1ccc(Cl)c(Cl)c1)N1CCCCC1 (centres undefined),–,–,–,634,546,IC50 [8]: 602 nM
Clc1ccc(C(CCN2CCOCC2)N2CCCC2)cc1Cl (centres undefined),–,–,–,68.9,389,inhibition in vivo at 20 mg/kg [9]: 34%; inhibition in vivo at 5 mg/kg [10]: 12%; Activity [11]: Non-toxic; inhibition in vivo at 10 mg/kg [12]: 17%; IC50 [8]: 238 nM; inhibition [13]: Dose-dependent effect
Clc1ccc(C(CCN2CCCCC2)N2CCOCC2)cc1Cl (centres undefined),59.9,74,68.1,–,–,–
CN(C)CCC(c1ccc(C(F)(F)F)cc1)N1CCCC1 (centres undefined),57.6,77.4,37.1,–,–,–
Cc1ccc(C(CCN(C)C)N2CCOCC2)cc1 (centres undefined),39.2,40.4,25.8,–,–,–
CN(C)CCC(c1ccc(F)cc1)N1CCCCC1 (centres undefined),62.7,87.6,40.1,–,–,–
CN(C)CCC(c1ccc(Cl)c(Cl)c1)N1CCNCC1 (centres undefined),–,–,80.1,428,399,–
C1=C(Cc2ccccc2)CCN(CCC(c2csc3ccccc23)N2CCCCC2)C1 (centres undefined),–,52.7,77.4,–,905,–

Compound,inhibition [1] [%],inhibition [2] [%],inhibition [3] [%],IC50 [6] [nM],IC50 [7] [nM],other results
CN(C)CCC(c1ccc(F)cc1)N1CCOCC1 (centres undefined),50.7,74.2,6.4,–,–,–
CN(C)CCC(c1ccc(F)cc1F)N1CCOCC1 (centres undefined),55.6,19.4,50.7,–,–,–
CN(CCC(c1ccc(F)cc1F)N1CCOCC1)Cc1ccccc1 (centres undefined),24.1,5.3,46.2,–,–,–
COc1ccc2cc(C(CCN(C)Cc3ccccc3)N3CCOCC3)ccc2c1Cl (centres undefined),47.3,49.5,2.5,–,–,–
CN(C)CCC(c1cc2ccccc2s1)N1CCOCC1 (centres undefined),–,–,66.8,1460,449,–
CN(C)CCC(c1csc2ccccc12)N1CCCC1 (centres undefined),–,–,–,250,425,IC50 [8]: 986 nM
CN(C)CCC(c1ccc(Cl)cc1)N1CCOCC1 (centres undefined),58.5,52.5,35.7,–,–,–
CN(C)CCC(c1csc2ccccc12)N1CCOCC1 (centres undefined),–,–,56.8,2540,1190,–
CC1CCCN(C(CCN2CCOCC2)c2ccc(Cl)c(Cl)c2)C1 (centres undefined),30.5,35.3,54.3,–,–,–
CN(CCC(c1ccc(Cl)c(Cl)c1)N1CCOCC1)Cc1ccccc1 (centres undefined),35.6,50.6,3.4,–,–,–
CN(C)CCC(c1ccc(Cl)c(Cl)c1)N1CCCC1 (centres undefined),–,–,–,206,501,inhibition in vivo at 20 mg/kg [9]: 36%; inhibition in vivo at 5 mg/kg [10]: 18%; Activity [11]: Non-toxic; inhibition in vivo at 10 mg/kg [12]: 25%; IC50 [8]: 357 nM; inhibition [13]: Dose-dependent effect
Clc1ccc(C(CCN2CC=C(Cc3ccccc3)CC2)N2CCCC2)cc1Cl (centres undefined),79.1,–,–,426,–,IC50 [8]: 291 nM
C1=C(Cc2ccccc2)CCN(CCC(c2csc3ccccc23)N2CCOCC2)C1 (centres undefined),65.4,79.1,–,–,–,IC50 [8]: 852 nM
CN(C)CCC(c1ccc(F)cc1)N1CCCC1 (centres undefined),70.2,68.9,46.6,–,–,–
CCN(CC)CCC(c1ccc(Cl)c(Cl)c1)N1CCCC1 (centres undefined),76.5,–,–,136,–,IC50 [8]: 363 nM
C1=C(Cc2ccccc2)CCN(CCC(c2csc3ccccc23)N2CCNCC2)C1 (centres undefined),73.9,–,83.9,635,–,–
COc1ccc(C(CCN(C)C)N2CCOCC2)cc1 (centres undefined),25.9,29.3,22.9,–,–,–
